From ChEMBL document CHEMBL2086264
≈ marks a conversion by molar mass, not a printed value. Calls of active or inactive are those of the source. The calls are words filed in the database; no cut-off is given here.

What was measured:
Staphylococcus aureus [1] = assay: Growth inhibition of Staphylococcus aureus RN4220 harboring gpsA mutant at 6.25 to 100 uM measured immediately by spectrophotometry; type: functional, organism-based
[2] = tested on: Staphylococcus aureus subsp. aureus RN4220; assay: Inhibition of PlsY in Staphylococcus aureus RN4220 harboring gpsA mutant assessed as Fab4-mediated fatty acid chain elongation measured as 16C fatty acid level at 25 uM after 2.5 hrs by mass spectrophotometry; parameters: scale not given: the % may be the effect or the level left
Method in brief: (§1)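 RN4220 grown in Luria-Bertani broth at 37°C with 225 rpm shaking to OD600 0.5. 50 mL cultures treated for 2.5 h alongside a DMSO control. Lipids extracted by Bligh–Dyer and fatty acids analyzed by gas chromatography. Weight percent, mean of duplicates; not detected means <1%.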

[3] = tested on: Staphylococcus aureus subsp. aureus RN4220; assay: Inhibition of PlsY in Staphylococcus aureus RN4220 harboring gpsA mutant assessed as Fab4-mediated fatty acid chain elongation measured as 21C fatty acid level at 25 uM after 2.5 hrs by mass spectrophotometry; parameters: scale not given: the % may be the effect or the level left; method in brief: as §1
[4] = tested on: Staphylococcus aureus subsp. aureus RN4220; assay: Inhibition of PlsY-mediated lipid synthesis in Staphylococcus aureus RN4220 harboring gpsA mutant assessed as increase in [14C]-labeled free fatty acid level
[5] = tested on: Staphylococcus aureus subsp. aureus RN4220; assay: Inhibition of PlsY in Staphylococcus aureus RN4220 harboring gpsA mutant assessed as accumulation of long chain acyl-ACP at 12.5 to 100 uM after 2.5 hrs by Western blot analysis
Method in brief: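 Mid-log RN4220 (OD600 0.5) in 50 mL aliquots treated with compound at 37°C. Cell extracts loaded according to OD600 for similar total protein. Acyl-ACP species separated on 15% polyacrylamide gels containing 2 M urea, then detected by western blot with anti-ACP antibody.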

[6] = tested on: Staphylococcus aureus subsp. aureus RN4220; assay: Inhibition of PlsY in Staphylococcus aureus RN4220 harboring gpsA mutant assessed as Fab4-mediated fatty acid chain elongation measured as 15C fatty acid level at 25 uM after 2.5 hrs by mass spectrophotometry; parameters: scale not given: the % may be the effect or the level left; method in brief: as §1
Streptococcus pneumoniae = assay: Antibacterial activity against Streptococcus pneumoniae R6 after overnight incubation by microbroth dilution assay; type: functional
Method in brief: (§2)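 CLSI M7A7 microbroth dilution in Mueller-Hinton broth; S. pneumoniae broth given 5% lysed horse blood. DMSO stocks of 10 mg/mL; twofold dilutions to final 200–0.0125 µg/mL. Mid-log inoculum (OD600 0.5) diluted to final OD600 0.0005 (~10^5 CFU/mL). Overnight at 37°C; MIC is the lowest concentration inhibiting 90% of visible growth.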

[7] = tested on: Staphylococcus aureus subsp. aureus RN4220; assay: Inhibition of PlsY-mediated lipid synthesis in Staphylococcus aureus RN4220 assessed as inhibition of [14C]acetate incorporation into membrane phospholipids incubated for 15 mins prior to [14C]acetate addition measured after 30 mins by scintillation counting
Method in brief: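 Cultures grown from OD600 0.1 to 0.5, split into 10 mL aliquots, exposed to inhibitor or DMSO control for 15 min, then pulsed with [14C]acetate (10 µCi) for 30 min. Cells washed 4× in PBS, lipids extracted by Bligh and Dyer, counted by scintillation and normalized to OD600. Duplicates, mean with standard error.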

[8] = tested on: Staphylococcus aureus subsp. aureus RN4220; assay: Inhibition of PlsY-mediated lipid synthesis in Staphylococcus aureus RN4220 harboring gpsA mutant assessed as inhibition of [14C]acetate incorporation into fatty acid incubated for 15 mins prior to [14C]acetate addition measured after 30 mins by scintillation counting
Method in brief: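 Mid-log S. aureus RN4220 (OD600 0.5) split into 10 mL aliquots. Compound or DMSO added for 15 min, then 10 µCi [14C]acetate for 30 min. Cells PBS-washed, lipids extracted by Bligh–Dyer, scintillation counted and normalized to OD600. Duplicates, mean with standard error.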

Staphylococcus aureus [9] = assay: Inhibition of RNA synthesis in Staphylococcus aureus RN4220 harboring gpsA mutant assessed as inhibition of [3H]uracil incorporation into RNA at 50 uM incubated for 15 mins before [3H]uracil addition measured after 30 mins by scintillation counting; type: functional, organism-based
Method in brief: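 RN4220 at OD600 0.5 in 10 mL aliquots, 15 min with compound. Then 30 min with 10 µCi label: 3H amino acid mix (protein), [3H]thymidine (DNA) or [3H]uracil (stable RNA). Cells collected on 0.45 µm filters, counted, OD600-normalized and expressed relative to untreated cells. Duplicates, mean with standard error.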

[10] = tested on: Staphylococcus aureus subsp. aureus RN4220; assay: Inhibition of PlsY in Staphylococcus aureus RN4220 harboring gpsA mutant assessed as 36C phophotidylglycerol formation at 50 uM after 2.5 hrs by mass spectrophotometry
Method in brief: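 RN4220 grown in Luria-Bertani broth at 37°C to OD600 0.5. 50 mL aliquots treated for 2.5 h alongside a DMSO control. Cells PBS-washed, lipids extracted by Bligh–Dyer. Phosphatidylglycerol molecular species distribution determined by mass spectrometry.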

Bacillus anthracis = assay: Inhibition of protein synthesis in Bacillus anthracis sterne assessed as Inhibition of [3H]amino acid incorporation into protein incubated for 15 mins prior to [3H]amino acid addition measured after 30 mins by scintillation counting; type: functional, organism-based
Bacillus subtilis = assay: Antibacterial activity against Bacillus subtilis ATCC 23857 after overnight incubation by microbroth dilution assay; type: functional; method in brief: as §2
[11] = tested on: Staphylococcus aureus subsp. aureus RN4220; assay: Inhibition of PlsY in Staphylococcus aureus RN4220 harboring gpsA mutant assessed as Fab4-mediated fatty acid chain elongation measured as 20C fatty acid level at 50 uM after 2.5 hrs by mass spectrophotometry; parameters: scale not given: the % may be the effect or the level left; method in brief: as §1

O=C(CCCCCCCc1ccccc1)NS(=O)(=O)Oc1ccccc1
growth inhibition (GI) (Staphylococcus aureus [1]): inactive
Activity [2]: 5%
Activity [3]: 12%
inhibition [4]: Active
inhibition [5]: Active
Activity [6]: 37%
MIC90 (Streptococcus pneumoniae): 100 µg/mL (≈ 266 µM)
inhibition [7]: Dose-dependent effect
inhibition [8]: Dose-dependent effect
inhibition (Staphylococcus aureus [9]): inactive
inhibition [10]: Active
inhibition (Bacillus anthracis): Active
MIC90 (Bacillus subtilis): > 200 µg/mL
Activity [11]: 13%
